Measured values reported in BindingDB's records for doi:10.1016/j.bmc.2011.04.027 (University of Mansoura, 2011).

What follows are molecules tested against T1, Prostaglandin G/H synthase 1 (Ovis aries, UniProt P05979) (assay: Inhibition of ovine COX1 assessed as PGF2alpha production from PGH2 after 5 mins by enzyme immunoassay).
T1 sequence (P05979 whole entry): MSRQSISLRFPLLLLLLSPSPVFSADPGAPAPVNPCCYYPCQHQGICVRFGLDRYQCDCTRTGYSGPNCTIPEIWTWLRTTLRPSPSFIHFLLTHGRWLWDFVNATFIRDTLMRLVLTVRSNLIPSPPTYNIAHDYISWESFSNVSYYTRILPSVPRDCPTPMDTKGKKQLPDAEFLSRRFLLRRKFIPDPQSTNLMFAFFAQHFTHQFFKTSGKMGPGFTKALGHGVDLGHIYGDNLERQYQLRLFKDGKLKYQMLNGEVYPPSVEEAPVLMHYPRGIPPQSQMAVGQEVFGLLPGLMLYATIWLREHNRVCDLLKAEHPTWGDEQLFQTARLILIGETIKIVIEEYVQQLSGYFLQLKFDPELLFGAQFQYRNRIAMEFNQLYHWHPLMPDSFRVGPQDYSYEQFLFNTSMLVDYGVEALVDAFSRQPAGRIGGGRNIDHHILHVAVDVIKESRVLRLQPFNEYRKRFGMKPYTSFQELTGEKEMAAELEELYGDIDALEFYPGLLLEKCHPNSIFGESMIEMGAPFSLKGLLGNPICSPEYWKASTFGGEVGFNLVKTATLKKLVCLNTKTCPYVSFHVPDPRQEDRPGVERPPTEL
In short: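 Ovine COX-1 in reaction buffer with 2 mM phenol and heme, preincubated with six test concentrations (1 mL final) for 5 min at 37 °C. Arachidonic acid was then added and the reaction stopped with 1 M HCl after 2 min. Prostanoids were reduced with stannous chloride and quantified by competitive acetylcholinesterase-tracer EIA (Ellman's reagent, 410 nm). IC50 came from concentration–inhibition curves, duplicate determinations.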
For `FC(F)(F)c1[nH]nc(-c2ccc(Cl)cc2)c1N=Nc1ccccc1Cl` [3-(4-Chlorophenyl)-4-(2-(2-chlorophenyl)hydrazono)-5-trifuoromethyl)-4H-pyrazole], the IC50 was over 50 µM.
`FC(F)(F)c1cc(N=Nc2c(-c3ccc(Cl)cc3)n[nH]c2C(F)(F)F)cc(C(F)(F)F)c1` [3-(4-Chlorophenyl)-4-(2-(3,5-bis(trifluoromethyl)phenyl)hydrazono)-5-trifuoromethyl)-4H-pyrazole] was tested, and the IC50 was over 50 µM.
For `COc1ccc(N=Nc2c(-c3ccc(Cl)cc3)n[nH]c2C(F)(F)F)cc1` [3-(4-Chlorophenyl)-4-(2-(4-methoxyphenyl)hydrazono)-5-trifuoromethyl)-4H-pyrazole], the IC50 was over 50 µM.
`O=[N+]([O-])c1ccc(/N=N/c2c(-c3ccc(Cl)cc3)n[nH]c2C(F)(F)F)cc1` [3-(4-Chlorophenyl)-4-(2-(4-nitrophenyl)hydrazono)-5-trifuoromethyl)-4H-pyrazole] was tested, and the IC50 was over 50 µM.
